{"data": "Experimental data collected from several papers", "target": "Serine/threonine-protein kinase 25 (STK25, Homo sapiens, UniProt O00506)"}
{"Structure (SMILES)": "C[C@@H]1CCN(c2nccc(-c3cnn4ncccc34)n2)C1", "observed": "binding", "tested at": "1 µM", "remaining binding [%]": 100}
{"Structure (SMILES)": "CCS(=O)(=O)c1cc2cc(C[C@@](O)(CC(C)(C)c3ccc(F)cc3C(N)=O)C(F)(F)F)[nH]c2cn1", "observed": "cell-free assay", "method": "competition with immobilised ligand", "tested at": "1 µM", "remaining binding [%]": 87}
{"Structure (SMILES)": "N[C@@H]1CCN(c2nccc(-c3cnn4ncccc34)n2)C1", "observed": "binding", "tested at": "1 µM", "remaining binding [%]": 100}
{"Structure (SMILES)": "CCN1CCN(Cc2ccc(C(=O)Nc3ccc(C)c(Oc4ccc5c(c4)CC(=O)N5)c3)cc2C(F)(F)F)CC1", "observed": "binding", "method": "competition with immobilised ligand", "tested at": "1 µM", "remaining binding [%]": 100}
{"Structure (SMILES)": "CN(CCCC(F)(F)F)c1nccc(-c2cnn3ncccc23)n1", "observed": "binding", "tested at": "1 µM", "remaining binding [%]": 100}
{"Structure (SMILES)": "Cc1cnc(Nc2ccc(C(=O)N3CCC(N4CCCC4)CC3)cc2)nc1-c1cc2ccccc2s1", "observed": "binding", "method": "competition with immobilised ligand", "tested at": "1 µM", "remaining binding [%]": 21}
{"Structure (SMILES)": "COc1ccnn2ncc(-c3ccnc(N(C)C)n3)c12", "observed": "binding", "tested at": "1 µM", "remaining binding [%]": 100}
{"Structure (SMILES)": "CN([C@@H]1CCc2c(CC(=O)O)c3cc(S(C)(=O)=O)ccc3n2C1)S(=O)(=O)c1ccc(F)cc1", "observed": "cell-free assay", "method": "competition with immobilised ligand", "tested at": "1 µM", "remaining binding [%]": 100}
{"Structure (SMILES)": "O=C(NCC1CCOCC1)c1n[nH]cc1NC(=O)c1c(F)cccc1F", "observed": "binding", "method": "competition with immobilised ligand", "tested at": "1 µM", "remaining binding [%]": 95}
{"Structure (SMILES)": "COc1ncc2cc3ccccc3nc2c1C#N", "observed": "cell-free assay", "method": "competition with immobilised ligand", "tested at": "5 µM", "remaining binding [%]": 100}
{"Structure (SMILES)": "F[C@@H]1CCN(c2nccc(-c3cnn4ncccc34)n2)C1", "observed": "binding", "tested at": "1 µM", "remaining binding [%]": 100}
{"Structure (SMILES)": "O=C(NCCCN1CCOCC1)c1ccc(Nc2ncc(Cl)c(-c3ccc(Cl)s3)n2)cc1", "observed": "binding", "method": "competition with immobilised ligand", "tested at": "1 µM", "remaining binding [%]": 89}
{"Structure (SMILES)": "N#CC1(c2ccccn2)CCN(Cc2cc(C(=O)N3CCCC3)c(=O)n3ccccc23)CC1", "observed": "cell-free assay", "method": "competition with immobilised ligand", "tested at": "1 µM", "remaining binding [%]": 97}
{"Structure (SMILES)": "CN(c1nccc(-c2cnn3ncccc23)n1)C1CC1", "observed": "binding", "tested at": "1 µM", "remaining binding [%]": 100}
{"Structure (SMILES)": "O=C(NCCCC1CCCCC1)c1ccc(CNC(=O)c2cnn(-c3ccccc3)c2C(F)(F)F)cc1", "observed": "cell-free assay", "method": "competition with immobilised ligand", "tested at": "0.1 µM", "remaining binding [%]": 81}
{"Structure (SMILES)": "O=C(c1ccc(Nc2ncc(Cl)c(-c3cc4ccccc4s3)n2)cc1)N1CCC(N2CCCC2)CC1", "observed": "binding", "method": "competition with immobilised ligand", "tested at": "1 µM", "remaining binding [%]": 32}
{"Structure (SMILES)": "c1ccc(N2CCN(Cc3nc4ccccc4[nH]3)CC2)nc1", "observed": "binding", "method": "competition with immobilised ligand", "tested at": "1 µM", "remaining binding [%]": 94}
{"Structure (SMILES)": "COc1cnc(Nc2cccc(S(N)(=O)=O)c2)nc1N1CCN(c2ccccc2)C(=O)C1", "observed": "binding", "method": "competition with immobilised ligand", "tested at": "1 µM", "remaining binding [%]": 100}
{"Structure (SMILES)": "CCCCN(CCCC)C(=O)CN1C[C@H](c2cc(OC)c3c(c2)OCO3)[C@@H](C(=O)O)[C@@H]1CC(C)(C)CCC", "observed": "cell-free assay", "method": "competition with immobilised ligand", "tested at": "1 µM", "remaining binding [%]": 100}
{"Structure (SMILES)": "Nc1ncc2c(n1)-c1c([nH]c3ccc(C#CC4CC4)cc13)CCCC2", "observed": "binding", "method": "competition with immobilised ligand", "tested at": "1 µM", "remaining binding [%]": 100}
